The values below come from ChEMBL document CHEMBL3091364, “Benzyloxybenzylammonium chlorides: Simple amine salts that display anticonvulsant activity” (Bioorg Med Chem, 2013).

Broadly, the inhibition is the change of the read-out against control, counted positive when it falls. As usually defined, the ED50 is the midpoint of the dose-response relation. A word on the TD50: it is the dose at which the toxic effect under study appears in half of the subjects.

Data set [1] deals with T1, Muscarinic acetylcholine receptor M2 (Homo sapiens) (UniProt P08172).
T1 sequence (whole entry): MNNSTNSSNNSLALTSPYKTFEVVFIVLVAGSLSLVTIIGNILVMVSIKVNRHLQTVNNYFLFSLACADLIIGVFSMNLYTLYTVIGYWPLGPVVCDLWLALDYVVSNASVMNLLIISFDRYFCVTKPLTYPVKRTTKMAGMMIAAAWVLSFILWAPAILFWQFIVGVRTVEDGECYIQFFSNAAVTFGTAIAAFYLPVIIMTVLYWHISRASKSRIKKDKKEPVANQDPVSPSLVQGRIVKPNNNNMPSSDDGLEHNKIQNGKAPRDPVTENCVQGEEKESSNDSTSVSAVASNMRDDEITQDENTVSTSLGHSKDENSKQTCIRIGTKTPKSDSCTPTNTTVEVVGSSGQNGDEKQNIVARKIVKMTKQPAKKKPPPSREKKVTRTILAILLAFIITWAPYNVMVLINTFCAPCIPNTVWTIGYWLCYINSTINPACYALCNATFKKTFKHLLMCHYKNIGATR
Put plainly: Inhibition of muscarinergic M2 receptor (unknown origin) at 10 uM relative to control.

Data set [2] has as its target D(1A) dopamine receptor (Homo sapiens) (UniProt P21728). Put plainly: Inhibition of dopaminergic D1 receptor (unknown origin) at 10 uM relative to control.
Data set [3] deals with D(1B) dopamine receptor (Homo sapiens) (UniProt P21918). Put plainly: Inhibition of dopaminergic D5 receptor (unknown origin) at 10 uM relative to control.
In data set [4] the target is Histamine H2 receptor (Homo sapiens) (UniProt P25021). Put plainly: Inhibition of histamine H2 receptor (unknown origin) at 10 uM relative to control.
Data set [5] has as its target 5-hydroxytryptamine receptor 1B (Homo sapiens) (UniProt P28222). Put plainly: Inhibition of 5-HT1B receptor (unknown origin) at 10 uM relative to control.
In data set [6] the test system is Mus musculus. Put plainly: Anticonvulsant activity in ip dosed albino CF-1 mouse assessed as protection against maximal electroshock-induced seizures measured at 0.25 hrs. The settings on record: albino CF-1, ip. It counts as functional. The gist of the method: (§1)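 Screened under the NINDS ASP in male albino Carworth Farms No. 1 mice (ip) or male albino Sprague-Dawley rats (ip or po), using MES, 6 Hz (32 mA) and subcutaneous pentylenetetrazol seizure tests. Initial qualitative tests used preset doses (e.g., 30, 50, 100 mg/kg). ED50 values with 95% confidence intervals came from dose–response data collected at the time of peak effect.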

Data set [7] has as its target T2, 5-hydroxytryptamine receptor 1A (Homo sapiens) (UniProt P08908).
T2 sequence (whole entry): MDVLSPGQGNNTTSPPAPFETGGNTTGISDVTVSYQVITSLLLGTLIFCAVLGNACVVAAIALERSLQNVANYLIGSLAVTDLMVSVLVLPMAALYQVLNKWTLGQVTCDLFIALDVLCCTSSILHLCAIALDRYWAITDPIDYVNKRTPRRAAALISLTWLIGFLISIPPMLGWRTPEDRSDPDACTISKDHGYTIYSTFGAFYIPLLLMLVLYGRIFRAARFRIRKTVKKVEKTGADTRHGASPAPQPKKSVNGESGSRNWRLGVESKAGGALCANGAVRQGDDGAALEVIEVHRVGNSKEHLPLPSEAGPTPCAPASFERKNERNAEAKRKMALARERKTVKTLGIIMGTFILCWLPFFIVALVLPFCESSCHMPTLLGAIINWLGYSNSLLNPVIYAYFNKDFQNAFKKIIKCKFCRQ
Put plainly: Inhibition of 5-HT1A receptor (unknown origin) at 10 uM relative to control.

For data set [8], the target named is Sodium-dependent dopamine transporter (Homo sapiens) (UniProt Q01959). Put plainly: Inhibition of DAT (unknown origin) at 10 uM relative to control.
Data set [9] has as its target T3, Alpha-1B adrenergic receptor (Homo sapiens) (UniProt P35368).
T3 sequence (whole entry): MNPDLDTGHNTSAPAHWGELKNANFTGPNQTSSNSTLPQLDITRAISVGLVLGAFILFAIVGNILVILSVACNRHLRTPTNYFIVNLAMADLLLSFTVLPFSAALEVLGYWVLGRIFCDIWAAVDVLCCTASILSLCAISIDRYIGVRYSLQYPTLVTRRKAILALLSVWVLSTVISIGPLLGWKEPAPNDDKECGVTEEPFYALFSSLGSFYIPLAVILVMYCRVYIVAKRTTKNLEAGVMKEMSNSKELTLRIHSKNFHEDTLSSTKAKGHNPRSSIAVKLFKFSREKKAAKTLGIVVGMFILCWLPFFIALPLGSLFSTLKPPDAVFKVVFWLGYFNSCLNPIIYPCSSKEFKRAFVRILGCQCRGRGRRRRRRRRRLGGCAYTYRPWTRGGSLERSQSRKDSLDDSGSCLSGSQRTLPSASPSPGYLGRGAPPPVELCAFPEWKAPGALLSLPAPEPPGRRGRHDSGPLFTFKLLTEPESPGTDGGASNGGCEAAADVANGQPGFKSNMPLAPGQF
Put plainly: Inhibition of adrenergic alpha-1B receptor (unknown origin) at 10 uM relative to control.

A further data set is filed under the species Homo sapiens. Put plainly: Inhibition of sigma-2 receptor (unknown origin) at 10 uM relative to control.
Data set [10] deals with Histamine H1 receptor (Homo sapiens) (UniProt P35367). Put plainly: Inhibition of histamine H1 receptor (unknown origin) at 10 uM relative to control.
The target in data set [11] is 5-hydroxytryptamine receptor 7 (Homo sapiens) (UniProt P34969). Put plainly: Inhibition of 5-HT7 receptor (unknown origin) at 10 uM relative to control.
Data set [12] can be described thus: Toxicity in ip dosed albino CF-1 mouse assessed as neurological impairment measured at 0.25 hrs by rotorod test. The settings on record: in vivo. In kind it is organism-based. In a few lines:
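Male albino Carworth Farms No. 1 mice dosed intraperitoneally under the NINDS Anticonvulsant Screening Program; neurological impairment scored by rotorod test. Qualitative screens used preset doses (e.g., 30, 100 mg/kg); where activity was sufficient, dose–response curves were run at time of peak effect to give TD50 in mg/kg with 95% confidence intervals.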

Data set [13] addresses Delta-type opioid receptor (Homo sapiens) (UniProt P41143). Put plainly: Inhibition of delta opioid receptor (unknown origin) at 10 uM relative to control.
Data set [14] addresses Sodium-dependent noradrenaline transporter (Homo sapiens) (UniProt P23975). Put plainly: Inhibition of NET (unknown origin) at 10 uM relative to control.
Data set [15] has as its system Mus musculus. Put plainly: Anticonvulsant activity in ip dosed albino CF-1 mouse assessed as protection against maximal electroshock-induced seizures measured at 0.5 hrs. In kind it is functional. The settings on record: albino CF-1, ip. The gist of the method:
as §1

Structures are written as SMILES.

Chain of 5-hydroxytryptamine receptor 1B (Homo sapiens) (P28222 whole entry): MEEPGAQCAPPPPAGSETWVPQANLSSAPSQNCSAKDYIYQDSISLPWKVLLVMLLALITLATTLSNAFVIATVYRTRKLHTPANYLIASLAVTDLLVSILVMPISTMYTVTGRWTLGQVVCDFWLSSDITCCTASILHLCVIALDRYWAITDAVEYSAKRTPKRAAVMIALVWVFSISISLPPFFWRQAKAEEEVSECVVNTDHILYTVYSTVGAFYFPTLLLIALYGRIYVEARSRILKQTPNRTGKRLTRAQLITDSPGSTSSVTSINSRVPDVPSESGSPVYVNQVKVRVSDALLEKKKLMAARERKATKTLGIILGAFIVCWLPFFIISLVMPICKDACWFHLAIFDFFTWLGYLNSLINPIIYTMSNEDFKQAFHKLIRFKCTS
Chain of Delta-type opioid receptor (Homo sapiens) (P41143 whole entry): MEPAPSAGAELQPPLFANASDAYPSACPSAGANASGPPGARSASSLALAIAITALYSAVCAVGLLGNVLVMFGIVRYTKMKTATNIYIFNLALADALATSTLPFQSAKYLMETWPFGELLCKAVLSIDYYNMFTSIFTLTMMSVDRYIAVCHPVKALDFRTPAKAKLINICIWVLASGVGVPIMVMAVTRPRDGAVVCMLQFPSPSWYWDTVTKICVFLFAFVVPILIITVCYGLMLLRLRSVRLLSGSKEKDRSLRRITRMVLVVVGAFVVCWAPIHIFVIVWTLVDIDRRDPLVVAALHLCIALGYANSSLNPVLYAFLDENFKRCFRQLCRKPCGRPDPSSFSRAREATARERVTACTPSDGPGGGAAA
Chain of Sodium-dependent noradrenaline transporter (Homo sapiens) (P23975 whole entry): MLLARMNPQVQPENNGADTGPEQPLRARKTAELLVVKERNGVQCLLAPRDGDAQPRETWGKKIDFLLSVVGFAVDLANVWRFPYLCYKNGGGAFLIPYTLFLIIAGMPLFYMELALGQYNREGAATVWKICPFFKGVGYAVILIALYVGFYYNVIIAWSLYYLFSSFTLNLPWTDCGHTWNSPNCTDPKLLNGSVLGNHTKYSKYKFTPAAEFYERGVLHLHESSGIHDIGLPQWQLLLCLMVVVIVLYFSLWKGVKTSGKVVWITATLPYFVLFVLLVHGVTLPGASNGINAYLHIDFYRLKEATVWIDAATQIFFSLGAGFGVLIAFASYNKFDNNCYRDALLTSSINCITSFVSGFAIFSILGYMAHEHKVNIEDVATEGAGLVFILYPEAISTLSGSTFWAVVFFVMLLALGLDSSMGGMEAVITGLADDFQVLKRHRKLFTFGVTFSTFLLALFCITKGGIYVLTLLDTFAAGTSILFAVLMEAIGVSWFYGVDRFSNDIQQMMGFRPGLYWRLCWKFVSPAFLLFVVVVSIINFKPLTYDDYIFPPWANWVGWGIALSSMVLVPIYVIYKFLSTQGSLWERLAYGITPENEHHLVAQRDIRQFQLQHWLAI
Chain of 5-hydroxytryptamine receptor 7 (Homo sapiens) (P34969 whole entry): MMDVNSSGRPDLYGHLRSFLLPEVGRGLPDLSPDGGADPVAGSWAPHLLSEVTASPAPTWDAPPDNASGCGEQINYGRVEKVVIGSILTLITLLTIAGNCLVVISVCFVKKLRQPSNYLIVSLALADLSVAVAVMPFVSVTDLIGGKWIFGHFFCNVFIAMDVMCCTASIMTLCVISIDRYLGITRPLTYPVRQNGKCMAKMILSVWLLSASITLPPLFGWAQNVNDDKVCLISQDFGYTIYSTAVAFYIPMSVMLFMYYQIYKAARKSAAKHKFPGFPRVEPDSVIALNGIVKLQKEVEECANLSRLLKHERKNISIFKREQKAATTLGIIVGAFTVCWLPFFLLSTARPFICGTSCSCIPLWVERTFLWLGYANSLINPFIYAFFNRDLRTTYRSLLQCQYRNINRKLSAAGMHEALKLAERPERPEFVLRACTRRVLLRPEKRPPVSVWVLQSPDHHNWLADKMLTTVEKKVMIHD
Chain of Histamine H1 receptor (Homo sapiens) (P35367 whole entry): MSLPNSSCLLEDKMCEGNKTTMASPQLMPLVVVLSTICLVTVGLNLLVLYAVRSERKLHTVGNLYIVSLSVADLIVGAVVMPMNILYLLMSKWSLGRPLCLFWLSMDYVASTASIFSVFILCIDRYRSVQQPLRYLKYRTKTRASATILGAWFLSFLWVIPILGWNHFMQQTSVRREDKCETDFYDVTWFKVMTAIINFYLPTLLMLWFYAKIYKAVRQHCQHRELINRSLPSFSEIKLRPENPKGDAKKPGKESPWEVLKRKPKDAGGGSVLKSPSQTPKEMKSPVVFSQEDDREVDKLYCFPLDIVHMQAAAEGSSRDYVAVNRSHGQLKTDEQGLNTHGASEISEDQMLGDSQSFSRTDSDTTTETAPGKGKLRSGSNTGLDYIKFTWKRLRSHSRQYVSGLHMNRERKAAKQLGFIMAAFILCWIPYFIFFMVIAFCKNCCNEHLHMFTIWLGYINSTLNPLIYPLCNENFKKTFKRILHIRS
Chain of Histamine H2 receptor (Homo sapiens) (P25021 whole entry): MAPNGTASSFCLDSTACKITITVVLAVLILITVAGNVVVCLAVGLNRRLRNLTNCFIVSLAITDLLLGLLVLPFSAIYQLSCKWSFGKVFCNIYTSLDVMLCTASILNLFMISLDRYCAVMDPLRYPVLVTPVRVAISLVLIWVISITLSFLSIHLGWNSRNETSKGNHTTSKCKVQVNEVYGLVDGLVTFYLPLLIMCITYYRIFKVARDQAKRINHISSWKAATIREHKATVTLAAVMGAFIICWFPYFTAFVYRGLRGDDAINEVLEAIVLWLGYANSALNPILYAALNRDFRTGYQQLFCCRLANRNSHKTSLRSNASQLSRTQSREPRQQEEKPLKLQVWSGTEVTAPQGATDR
Chain of D(1B) dopamine receptor (Homo sapiens) (P21918 whole entry): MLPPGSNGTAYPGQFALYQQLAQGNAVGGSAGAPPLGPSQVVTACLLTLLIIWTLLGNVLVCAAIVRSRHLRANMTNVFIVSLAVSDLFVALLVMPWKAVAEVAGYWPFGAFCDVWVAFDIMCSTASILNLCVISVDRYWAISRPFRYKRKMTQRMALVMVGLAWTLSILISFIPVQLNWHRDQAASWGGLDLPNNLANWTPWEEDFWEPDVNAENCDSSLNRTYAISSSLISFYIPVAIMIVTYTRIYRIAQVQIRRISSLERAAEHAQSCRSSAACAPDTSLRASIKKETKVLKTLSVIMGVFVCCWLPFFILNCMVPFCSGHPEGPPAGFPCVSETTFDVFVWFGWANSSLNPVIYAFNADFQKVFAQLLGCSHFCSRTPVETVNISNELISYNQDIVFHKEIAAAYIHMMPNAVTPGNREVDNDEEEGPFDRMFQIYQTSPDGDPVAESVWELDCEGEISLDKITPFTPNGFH
Chain of D(1A) dopamine receptor (Homo sapiens) (P21728 whole entry): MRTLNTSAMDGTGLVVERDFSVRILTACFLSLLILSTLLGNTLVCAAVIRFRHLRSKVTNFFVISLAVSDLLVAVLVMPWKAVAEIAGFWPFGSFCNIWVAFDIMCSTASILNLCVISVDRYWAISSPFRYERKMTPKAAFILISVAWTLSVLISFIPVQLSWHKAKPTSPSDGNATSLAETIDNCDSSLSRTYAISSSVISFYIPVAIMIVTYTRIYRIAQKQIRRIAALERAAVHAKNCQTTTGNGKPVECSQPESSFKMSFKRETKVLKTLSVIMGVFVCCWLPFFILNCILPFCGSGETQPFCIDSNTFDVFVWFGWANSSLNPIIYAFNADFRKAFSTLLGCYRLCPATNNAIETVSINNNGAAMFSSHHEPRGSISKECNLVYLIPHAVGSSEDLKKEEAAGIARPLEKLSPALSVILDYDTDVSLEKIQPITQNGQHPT
Chain of Sodium-dependent dopamine transporter (Homo sapiens) (Q01959 whole entry): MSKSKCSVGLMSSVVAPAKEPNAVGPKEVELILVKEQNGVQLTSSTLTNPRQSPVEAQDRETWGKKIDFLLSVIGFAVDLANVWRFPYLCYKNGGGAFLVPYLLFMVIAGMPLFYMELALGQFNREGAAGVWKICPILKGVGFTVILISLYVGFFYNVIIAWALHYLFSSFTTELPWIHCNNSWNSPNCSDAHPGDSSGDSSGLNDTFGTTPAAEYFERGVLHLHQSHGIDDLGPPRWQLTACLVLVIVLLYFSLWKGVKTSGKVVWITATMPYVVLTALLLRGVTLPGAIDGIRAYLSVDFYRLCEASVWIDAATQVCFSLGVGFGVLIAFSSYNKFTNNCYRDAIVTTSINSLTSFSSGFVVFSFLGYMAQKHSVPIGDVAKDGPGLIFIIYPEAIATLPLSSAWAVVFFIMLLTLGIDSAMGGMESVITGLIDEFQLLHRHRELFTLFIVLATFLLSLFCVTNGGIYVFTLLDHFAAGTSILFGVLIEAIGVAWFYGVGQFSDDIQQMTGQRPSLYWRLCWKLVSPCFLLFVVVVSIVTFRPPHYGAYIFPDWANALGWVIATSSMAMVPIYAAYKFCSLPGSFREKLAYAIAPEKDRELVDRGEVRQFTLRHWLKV

In the case of `Cl.NCc1ccc(OCc2ccccc2OC(F)(F)F)cc1`, the inhibition in data set [1] was 3.8%; in [2] it was -2.5%; in data set [3], 3.9%; in data set [4], 5.8%; in data set [5], -8.8%; in [7] it was 10.1%. The inhibition was 50.7% in data set [8]; -2.4% in data set [9]; 89.8% in the data set listed under Homo sapiens; 15.6% in data set [10]; 38.7% in [11]; 23% in data set [13]. Besides, the inhibition in data set [14] turned out to be 29.3%. In the data set on Mus musculus [6], the ED50 stood at 20 mg/kg. In data set [12], the TD50 at 0.25 h is 64 mg/kg.
For `Cl.NCc1ccc(OCc2ccc(F)cc2)cc1`, the inhibition in data set [1] was 12.6%; in data set [2], -1.9%; in data set [3] it was 1%; in data set [4], 29.7%; in data set [5], -2.5%; in [7], 36%. For the same compound, the inhibition in [8] was 48.2%; in the data set filed under Homo sapiens, 67.6%; in data set [10], -5.8%; in [11], 67.7%; in [13] it was 17%; in data set [14], 59.9%. Moreover, in the data set with Mus musculus [6], the ED50 is below 100 mg/kg.
For `Cl.NCc1ccc(OCc2cccc(F)c2)cc1`, the inhibition is -6% in data set [1]; -1.1% in [2]; -0.5% in data set [3]; 50.1% in data set [7]; 76.8% in data set [8]; 24.8% in data set [9]. In addition, the inhibition in the data set listed under Homo sapiens came to 58.4%; in data set [10], 5.2%; in data set [11], 59.1%; in data set [13], 18%; in data set [14] it was 76.1%.
Take `Cl.NCc1ccc(OCc2ccccc2)cc1`: the inhibition in [1] is -2.5%; in data set [2], -6%; in data set [3], 1.9%; in data set [4], -4%; in [7] it was 16%; in data set [8], 72.2%. For the same compound, the inhibition in data set [9] is 0.5%; in the data set filed under Homo sapiens, 56.6%; in data set [10] it was 7.6%; in [11] it was 56.3%; in [13] it was 22%; in [14] it was 63.6%.
On to `Cl.NCc1ccc(OCc2cccc(OC(F)(F)F)c2)cc1`, for which the inhibition was 4.5% in data set [1]; -3.3% in data set [2]; 0.4% in data set [3]; 4.2% in data set [4]; 50% in data set [7]; 45.5% in [8]. The inhibition is -3.8% in data set [9]; 87.5% in the data set filed under Homo sapiens; 12.1% in data set [10]; 43.6% in [11]; 0.9% in data set [13]; 58.5% in data set [14]. For the same compound, the TD50 at 0.25 h in data set [12] amounted to 92 mg/kg. In addition, in the data set on Mus musculus [15], the ED50 is 28 mg/kg.
In the case of `Cl.NCc1ccc(OCc2cccc(Cl)c2)cc1`, the inhibition was 13.1% in data set [1]; 2.9% in data set [2]; -1.6% in data set [3]; -7.4% in [4]; 7.5% in data set [7]; 84.1% in [8]. The inhibition in data set [9] was 11.4%; in the data set listed under Homo sapiens, 80.5%; in data set [10] it was 1.4%; in data set [11], -1.9%; in data set [13], 17%; in data set [14], 83.9%. For the same compound, the ED50 in the data set with Mus musculus [6] is 54 mg/kg. For the same compound, in data set [12], the TD50 at 0.25 h is 160 mg/kg.
`Cl.NCc1ccc(OCc2ccc(Cl)cc2)cc1`: the inhibition in [1] is 10.9%; in data set [2], 7.6%; in data set [3], 6.4%; in data set [4], 16.8%; in data set [5], -6.7%; in data set [7], 3.7%. For the same compound, the inhibition came to 75.7% in [8]; 79.2% in the data set listed under Homo sapiens; 0.3% in data set [10]; 45.4% in [11]; 13% in [13]; 64.7% in data set [14]. For the same compound, the ED50 in the data set on Mus musculus [6] is below 100 mg/kg.
Take `Cl.NCc1ccc(OCc2ccccc2F)cc1`: the inhibition in [1] is -7.5%; in data set [2], -0.2%; in data set [3], 2.3%; in [4], 1.6%; in data set [5] it was -7.7%; in [7] it was 32.3%. Further, the inhibition in data set [8] worked out at 61.7%; in [9] it was 13.6%; in the data set filed under Homo sapiens, 71.6%; in data set [10], 6.7%; in [11], 43.5%; in [13], 17%. In addition, the inhibition in data set [14] was 61.3%. Further, in the data set on Mus musculus [15], the median effective dose (ED50) was 30 mg/kg.
For `Cl.NCc1ccc(OCc2ccc(OC(F)(F)F)cc2)cc1`, the inhibition was 1.9% in data set [1]; -9.4% in data set [2]; 3.5% in data set [3]; -2.7% in [4]; 22.3% in [7]; 70.5% in data set [8]. The inhibition in [9] was 4.1%; in the data set listed under Homo sapiens, 86.4%; in data set [10] it was 14.7%; in data set [11] it was 29.3%; in data set [13] it was 21%; in data set [14], 60.1%. Besides, the ED50 in the data set on Mus musculus [15] was below 100 mg/kg.
